From ChEMBL document CHEMBL1128509, “A novel type of retinoic acid receptor antagonist: synthesis and structure-activity relationships of heterocyclic ring-containing benzoic acid derivatives” (J Med Chem, 1995) come the findings set out here.

Assay [1] has as its system HL-60. Description: Concentration inhibiting the differentiation-inducing activity of all-trans-retinoic acid (ATRA)(1*10e-8M) in human promyelocytic leukemia cells. It counts as functional, cell-based. In short, it runs like this:
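HL-60 cells at 1 × 10^5 cells/mL, 1 mL/well, exposed to ATRA (1.0 × 10^-8 M) plus graded test compound concentrations; 5 days in 5% CO2/air. Cells stained with FITC anti-CD11b, fixed in 0.2% paraformaldehyde, and analysed by flow cytometry for % CD11b-positive cells. IC50 read from activity vs log compound concentration plots; mean of two experiments.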

Assay [2] is described as follows: The concentration required to inhibit the binding of [3H]ATRA to retinoic acid receptor in human promyelocytic leukemia cells.
A short description of assay [3]: Differentiation-inducing activity of the compound. ED1/3 value was obtained from the percentage of the differentiated cells (CD11b-positive cells). It counts as functional, Homo sapiens. In outline:
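Human promyelocytic leukemia HL-60 cells were exposed to compound alone and scored for differentiation toward mature granulocytes. The read-out was the percentage of CD11b-positive (differentiated) cells, and ED1/3 was derived from these percentages. Activity was judged at concentrations below 3.0 × 10^-6 M. Values are the mean of two experiments.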

For assay [4], the species on record is Homo sapiens. Description: Differentiation-inducing activity of the compound. ED1/3 value was obtained from the percentage of the differentiated cells (CD11b-positive cells); No activity at concentrations below 3.0e-6M. It counts as functional.

Activity calls are given as the source filed them. The calls are words filed in the database; no cut-off is given here.

Take `CC1(C)CCC(C)(C)c2cc3c(cc21)CCc1c(-c2ccc(C(=O)O)cc2)ccnc1-3`: the IC50 – broadly, the midpoint of a concentration-inhibition curve – in assay [1] is over 3 µM; in assay [2], over 0.05 µM.

As to `COc1cc2c(cc1C(C)C)CCc1c(-c3ccc(C(=O)O)cc3)cn(Cc3cccnc3)c1-2`, the values for the IC50 in assay [1] and in assay [2] were 0.17 µM and 0.022 µM, respectively.

As for `CC1(C)CCC(C)(C)c2cc3c(cc21)CCc1c(-c2ccc(C(=O)O)cc2)cn(C2CC2)c1-3`, the IC50 in assay [1] is 0.36 µM; in assay [2], 0.014 µM.

For `CC1(C)CCC(C)(C)c2cc3c(cc21)CCc1c(-c2ccc(C(=O)O)cc2)nn(Cc2cccnc2)c1-3`, the figures for the IC50 in assay [1] and in assay [2] were 0.0013 µM and 0.00091 µM, respectively.

For the compound `CC(C)Oc1cc2c(cc1Cl)CCc1c(-c3ccc(C(=O)O)cc3)cn(Cc3cccnc3)c1-2`, the IC50 in assay [1] stood at 0.23 µM; in assay [2] it was 0.0029 µM.

As to `CC1(C)CCC(C)(C)c2cc3c(ccc4c(-c5ccc(C(=O)O)cc5)cn(Cc5cccnc5)c43)cc21`, the IC50 stood at 0.077 µM in assay [1] and 0.011 µM in assay [2].

For the compound `CC1(C)CCC(C)(C)c2cc3c(cc21)CCc1c(-c2ccc(C(=O)O)cc2)cn(-c2cccnc2)c1-3`, the IC50 is 0.033 µM in assay [1] and 0.00059 µM in assay [2].

In the case of `Cn1cc(-c2ccc(C(=O)O)cc2)c2c1-c1cc3c(cc1CC2)C(C)(C)CCC3(C)C`, the IC50 was 0.2 µM in assay [1] and over 0.05 µM in assay [2].

Regarding `CC1(C)CCC(C)(C)c2cc3c(cc21)CCc1c(-c2ccc(C(=O)O)cc2)cnnc1-3`, the figures for the IC50 in assay [1] and in assay [2] were over 3 µM and over 0.05 µM, respectively.

Compound `CC1=C(/C=C/C(C)=C/C=C/C(C)=C/C(=O)O)C(C)(C)CCC1` [TRETINOIN] came in with an ED1/3 in assay [3] of 340 pM. The same compound yielded an IC50 in assay [2] of 0.00063 µM.

Consider `CC1(C)CCC(C)(C)c2cc3c(cc21)CCc1c(-c2ccc(C(=O)O)cc2)cn(Cc2ccccc2)c1-3`, for which the results for the IC50 in assay [1] and in assay [2] were 0.21 µM and 0.0012 µM, respectively.

Regarding `CC1(C)CCC(C)(C)c2cc(-c3cc(-c4ccc(C(=O)O)cc4)[nH]n3)ccc21`, the ED1/3 in assay [3] was 900 pM. The same compound registered an IC50 in assay [2] of 0.019 µM.

As to `CC1(C)CCC(C)(C)c2cc3c(cc21)CCc1c(-c2ccc(C(=O)O)cc2)coc1-3`, the IC50 in assay [1] is 0.3 µM; in assay [2], over 0.05 µM.

Regarding `Cn1nc2c(c1-c1ccc(C(=O)O)cc1)CCc1cc3c(cc1-2)C(C)(C)CCC3(C)C`, the ED1/3 entry in assay [4] was “inactive”. For the same compound, the 50% inhibitory concentration (IC50) in assay [2] is 0.08 µM.

For the compound `Cn1nc(-c2ccc(C(=O)O)cc2)c2c1-c1cc3c(cc1CC2)C(C)(C)CCC3(C)C`, the ED1/3 result in assay [4] is “inactive”. In addition, the IC50 in assay [2] was determined as 0.016 µM.

For the compound `CC1(C)CCC(C)(C)c2cc3c(cc21)CCc1c(-c2ccc(C(=O)O)cc2)cn(Cc2ccco2)c1-3`, the IC50 in assay [1] worked out at 0.051 µM; in assay [2], 0.0034 µM.

`CC1(C)CCC(C)(C)c2cc3c(cc21)SCc1c(-c2ccc(C(=O)O)cc2)cn(Cc2cccnc2)c1-3`: the IC50 stood at 0.0056 µM in assay [1] and 0.00016 µM in assay [2].

For `COc1ccncc1-n1cc(-c2ccc(C(=O)O)cc2)c2c1-c1cc3c(cc1CC2)C(C)(C)CCC3(C)C`, the IC50 is 0.65 µM in assay [1] and 0.0056 µM in assay [2].

Turning to `CC1(C)CCC(C)(C)c2cc3c(cc21)CCc1c(-c2ccc(C(=O)O)cc2)cn(Cc2ccccn2)c1-3`, the values for the IC50 in assay [1] and in assay [2] were 0.017 µM and 0.00014 µM, respectively.

As to `CC1(C)Cc2c(-c3ccc(C(=O)O)cc3)cn(Cc3cccnc3)c2-c2cc3c(cc21)C(C)(C)CCC3(C)C`, the IC50 in assay [1] is 1 µM; in assay [2], over 0.05 µM.

As for `CC1(C)CCOc2cc3c(cc21)CCc1c(-c2ccc(C(=O)O)cc2)cn(Cc2cccnc2)c1-3`, the IC50 is 1.6 µM in assay [1] and over 0.05 µM in assay [2].

Turning to `CC1(C)CCC(C)(C)c2cc3c(cc21)CCCc1c(-c2ccc(C(=O)O)cc2)cn(Cc2cccnc2)c1-3`, the IC50 in assay [1] amounted to 0.078 µM; in assay [2], 0.0047 µM.

Take `CC1(C)CCC(C)(C)c2cc3c(cc21)CCc1c(-c2ccc(C(=O)O)cc2)cn(Cc2cccnc2)c1-3`: the IC50 in assay [1] came out at 0.0049 µM; in assay [2] it was 0.00034 µM.

Take `CC1(C)CCC(C)(C)c2cc3c(cc21)CCc1c(-c2ccc(C(=O)O)cc2)csc1-3`: the IC50 in assay [1] was 2.4 µM; in assay [2], over 0.005 µM.

Turning to `CC1(C)CCC(C)(C)c2cc3c(cc21)CCc1c(-c2ccc(C(=O)O)cc2)cn(CCc2ccccn2)c1-3`, the IC50 in assay [1] came to 1.3 µM; in assay [2], 0.016 µM.

For the compound `CC1(C)CCC(C)(C)c2cc3c(cc21)CCc1c(-c2ccc(C(=O)O)cc2)cn(CC24CC5CC(CC(C5)C2)C4)c1-3`, the IC50 in assay [1] is over 3 µM; in assay [2] it was over 0.05 µM.

`CC1(C)CCSc2cc3c(cc21)CCc1c(-c2ccc(C(=O)O)cc2)cn(Cc2cccnc2)c1-3`: the IC50 was found to be 1.1 µM in assay [1] and 0.013 µM in assay [2].

With `CC1(C)CCC(C)(C)c2cc3c(cc21)CCc1c(-c2ccc(C(=O)O)cc2)n[nH]c1-3`, the ED1/3 result in assay [4] is “inactive”. Further, the IC50 in assay [2] was 0.017 µM.

As for `CC1(C)CCC(C)(C)c2cc3c(cc21)OCc1c(-c2ccc(C(=O)O)cc2)cn(Cc2cccnc2)c1-3`, the IC50 in assay [1] came out at 0.1 µM; in assay [2] it was 0.019 µM.

Take `CC(C)Oc1cc2c(cc1C(C)C)CCc1c(-c3ccc(C(=O)O)cc3)cn(Cc3cccnc3)c1-2`: the IC50 in assay [1] was 0.069 µM; in assay [2], 0.00097 µM.

As to `CC(C)Oc1cc2c(cc1-c1ccccc1)CCc1c(-c3ccc(C(=O)O)cc3)cn(Cc3cccnc3)c1-2`, the IC50 in assay [1] came to 0.3 µM; in assay [2], 0.03 µM.

As to `CC1(C)CCC(C)(C)c2cc3c(cc21)CCc1c(-c2ccc(C(=O)O)cc2)nn(Cc2ccccc2)c1-3`, the half-maximal inhibitory concentration (IC50) amounted to 0.056 µM in assay [1] and 0.0015 µM in assay [2].

For `CC1(C)CCC(C)(C)c2cc3c(cc21)CCc1c(-c2ccc(C(=O)O)cc2)cn(Cc2ccncc2)c1-3`, the IC50 was found to be 0.084 µM in assay [1] and 0.0023 µM in assay [2].

In the case of `CC1(C)CCC(C)(C)c2cc3c(cc21)CCc1c(-c2ccc(C(=O)O)cc2)cn(Cc2cccs2)c1-3`, the IC50 in assay [1] was 0.54 µM; in assay [2], 0.0045 µM.

Turning to `CC1(C)CCC(C)(C)c2cc3c(cc21)CCc1c(-c2ccc(C(=O)O)cc2)cn(-c2cnccc2Cl)c1-3`, the IC50 in assay [1] is 0.49 µM; in assay [2] it was 0.0032 µM.

Regarding `CC1(C)CCC(C)(C)c2cc3c(cc21)CCc1c(-c2ccc(C(=O)O)cc2)c[nH]c1-3`, the results for the IC50 in assay [1] and in assay [2] were over 3 µM and 0.032 µM, respectively.

In the case of `CCCCCn1cc(-c2ccc(C(=O)O)cc2)c2c1-c1cc3c(cc1CC2)C(C)(C)CCC3(C)C`, the IC50 in assay [1] was 0.52 µM; in assay [2] it was 0.019 µM.

As for `Cc1cc2c(cc1OC(C)C)-c1c(c(-c3ccc(C(=O)O)cc3)cn1Cc1cccnc1)CC2`, the figures for the IC50 in assay [1] and in assay [2] were 0.037 µM and 0.0037 µM, respectively.
